Published values pooled from the literature.
Cell line: MDA-MB-468
Effect on: cell growth or viability

Structure (SMILES)	technique	time	IC50
COc1ccc(/C=C/C(=O)c2cc(Br)ccc(=O)c2O)cc1	MTT	48 h	6.3 µM
O=[N+]([O-])c1ccc(S(=O)(=O)NN=Cc2cn(CCN3CCOCC3)c3ccccc23)cc1	MTT	48 h	37.1 µM
Oc1ccc(N=Nc2ccccc2)c2ccccc12	MTT		4.9 µM
O=S(=O)(NN=Cc1cn(CCN2CCOCC2)c2ccccc12)c1ccc(-c2ccccc2)cc1	MTT	48 h	32 µM
CC1=CC(=C(c2ccc(N)c(C)c2)c2ccc(N)c(C)c2)C=CC1=N	MTT		3.1 µM
O=C(/C=C/c1ccccc1)c1ccccc1	resazurin	72 h	> 50 µM
COc1cc(/C=C2\SC(=O)NC2=O)ccc1OCc1ccc(Cl)cc1Cl	MTT	72 h	64.1 µM
CN(C)c1ccc(/C=C/c2ccnc3ccc4ccccc4c23)cc1	MTT		0.12 µM
CCN1CCN(Cc2ccc(Nc3ncc(F)c(-c4cc(F)c5nc(C)n(C(C)C)c5c4)n3)nc2)CC1	CCK-8		0.711 µM
N=C(N)c1ccc(-c2ccc(-c3ccccc3)o2)cc1	MTT		0.66 µM
Cc1cc(NS(=O)(=O)c2ccc(NC(=O)COc3ccc(C(C)(C)c4ccccc4)cc3)cc2)nc(C)n1	MTT	72 h	34.9 µM
COc1cc2cc(OC)c3cc4c(cc3c2c(OC)c1OC)OCO4	MTT		21 µM
COc1ccc(S(=O)(=O)NN=Cc2cn(CCN3CCOCC3)c3ccccc23)cc1	MTT	48 h	43.3 µM
CC(=O)Nc1nc(C)c(-c2csc(Nc3ccccc3)n2)s1	MTT	72 h	11.1 µM
O=S(=O)(NN=Cc1cn(CCN2CCOCC2)c2ccccc12)c1ccc2ccccc2c1	MTT	48 h	53.4 µM
O=C(CSc1nc2ccc(N=Cc3ccc(Sc4nnnn4-c4ccccc4)o3)cc2s1)N1CCOCC1	MTT	48 h	26.9 µM
O=S(=O)(NN=Cc1cn(CCN2CCOCC2)c2ccccc12)c1ccccc1	MTT	48 h	47 µM
COc1ccc(Br)cc1/C=C/C(=O)c1ccc(NC(C)=O)cc1	MTT	72 h	1.8 µM
Cc1c2cccc(Sc3ccccc3)c2c2c3c(cccc13)[S+](c1ccccc1)C2 (centres unmarked)	MTT		0.71 µM
O=S(=O)(NN=Cc1cn(CCN2CCOCC2)c2ccccc12)c1ccc(Cl)cc1	MTT	48 h	8.2 µM
